UPR CHOP act: activators of apoptotic CHOP UPR arm, primary screen, cell-based, CHO-CHOP luciferase reporter, luminescence, uHTS; UPR activation; percent of tunicamycin response over DMSO baseline; activation, % at 10 µM; hit rate 0.34% among 330,000; AID 449763, 2010;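 active means at 10 µM dose, activation of 40% or more, normalized to positive control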;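 further: 100% = tunicamycin at 10 µg/mL and 0% = DMSO alone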
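Test system: CHO CHOP reporter cells. Input: 500 CHO-CHOP cells per well. Medium: F12 with 10% FBS. Technique: luciferase luminescence. Measure: percent activation relative to tunicamycin control. Dosing: 10 µM compound, 0.5% DMSO. Timing: 16-18 h cell attachment, then 6 h compound exposure, 37 °C.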
NOD2 RIPK2 PPI: NOD2-RIPK2 binding disruptors in cells, primary screen, fluorescence, CHO cells, BLA complementation. inhibition, % at 4.98 µM. Receptor-interacting serine/threonine-protein kinase 2 (Homo sapiens), O43353. hit rate 0.38% among 360,000. AID 624267, 2012. CCF4 ratio; in the data active means inhibition above about 21%;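 further: 0% = vehicle only and 100% = reference blocker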
TLR9-MyD88 block: inhibitors of TLR9-MyD88 association in cells, primary screen, cell-based, CHO, BLA complementation, fluorescence; Toll-like receptor 9 (Homo sapiens) + Myeloid differentiation primary response protein …; CCF4 FRET ratio; inhibition, % at 4.98 µM; hit rate 0.21% among 340,000;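 active means inhibition above the mean over all tested compounds plus 3 SD, cut at about 21% in these data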;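 further: 0% = DMSO only wells and 100% = clavulanate BLA inhibitor control wells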
TLR4 MyD88 comp: inhibitors of TLR4-MyD88 association in cells, primary screen, cell-based, HeLa CL3-4, BLA complementation, FRET ratio | Toll-like receptor 4 (Homo sapiens) + Myeloid differentiation primary response protein … | inhibition, % at 8.4 µM | hit rate 0.18% among 200,000 | HeLa CL3-4 TLR4/MyD88 BLA complementation | AID 861, 2007; in the data active means inhibition above about 25%;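 further: 0% = vehicle and 100% = reference inhibitor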
XBP1 UPR activ: activators of adaptive XBP1 UPR arm, primary screen, cell-based, CHO-XBP1 luciferase reporter, luminescence, uHTS; IRE1-XBP1 UPR activation; percent of tunicamycin response, DMSO as zero; activation, % at 20 µM; hit rate 0.33% among 330,000; AID 463104, 2010;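 active means versus positive control, 20 µM dose yields 30% or more activation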;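 further: 100% = tunicamycin at 10 µg/mL and 0% = DMSO only wells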
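Assay system: CHO-XBP1 luciferase reporter cells; Schedule: 6 h treatment, 37 °C; Detection: glow luminescence from Steady-Glo reagent; Benchmarks: high control tunicamycin 10 µg/mL final, low control DMSO vehicle only.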
CHOP inhibitor: inhibitors of CHOP promoter induction, primary screen, cell-based, unfolded protein response, luciferase reporter; AID 2732, 2010; CHO-K1 CHOP-promoter luciferase, tunicamycin-induced, 15-18 h; inhibition, % at 10 µM; hit rate 3.8% among 220,000;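 active means compounds that reduced the stress-induced luciferase reporter signal by more than about 70% of percent inhibition, limit read from the data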;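 further: 0% = tunicamycin plus vehicle and 100% = wells without tunicamycin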
* hit, by the source's call; / = not tested or not shown. Only a selection was taken, and hits are over-represented in it overall.

SMILES	UPR CHOP act	NOD2 RIPK2 PPI	TLR9-MyD88 block	TLR4 MyD88 comp	XBP1 UPR activ	CHOP inhibitor
Cc1ccc(CNC(=O)CSc2nc(N3CCCCC3)nc(N3CCCCC3)n2)cc1	1	-12	-12	-6	-4	71*
Cc1ccc(C)c(NC(=S)NC(NC(=O)Cc2cccc3ccccc23)C(Cl)(Cl)Cl)c1 (stereo not given)	52*	6	-3	-11	47*	79*
FC(F)(F)c1ccc(C2Nc3cccc4cccc(c34)N2)cc1	0	4	4	2	2	87*
CC(=O)N1c2ccc3ccccc3c2C(C)CC12CCCCC2 (stereo not given)	1	0	-3	-2	3	70*
COc1ccc(OC)c(S(=O)(=O)NC(=O)C2(C)CCN2C(=O)c2ccco2)c1 (stereo not given)	/	-1	/	/	/	/
CC(C)OC(=O)c1cccnc1N1CCN(c2ccc(F)cc2)CC1	-4	-7	-8	-5	3	78*
COC(=O)CCN(C1CCCCC1)S(=O)(=O)c1ccc(S(=O)(=O)NC2CCCCC2)cc1	-3	9	-4	7	-1	75*
Cc1ccc(NC(=O)C(C)OC(=O)/C=C/c2ccccc2)cc1 (stereo not given)	-2	9	2	/	-4	/
CC(C)(C)c1cc(=O)n(-c2ccccc2)[nH]1	/	1	4	0	/	70*
COc1ccc(-c2cc(CNc3nc4cc(-c5ccccc5C)sc4c(=O)n3C)on2)cc1	/	-4	/	/	/	/
CC1CCN(CC(CS(=O)(=O)c2ccc([N+](=O)[O-])cc2)N2CCC(C)CC2)CC1 (stereo not given)	34	-16	-9	/	-5	71*
O=C(CSc1nnc(-c2ccncc2)n1-c1ccccc1)NC1CC1	-1	4	-6	/	-2	/
Cc1ccc2cc(CN(Cc3ccccc3)Cc3nnnn3C3CCCC3)c(=O)[nH]c2c1	1	-2	-3	-2	-6	47
Cc1ccc(NC(=O)c2csc(-c3ccccc3)c2C)cc1	/	-5	1	-1	/	100*
COc1ccc(Nc2nc(C)cc(=O)[nH]2)c(OC)c1	0	-4	2	-14	-2	19
CCC(C(=O)NC(C)(C)C)n1c(-c2ccc(C)cc2)nc2ccccc21 (stereo not given)	/	-3	/	/	/	/
CC(NC(=O)CN(C)S(=O)(=O)c1ccc(Br)s1)c1ccccc1 (stereo not given)	0	-4	-2	/	3	/
COc1cc(OC)c(OC)cc1CNC(=O)c1cccc(S(=O)(=O)N2CCc3ccccc3C2)c1	7	4	4	/	-2	/
CCCCCCCCCC[n+]1cccc2c3ccccc3ccc21	/	10	7	10	/	106*
CCc1nc2ccc(C(=O)NCCc3c[nH]c4ccccc34)cn2c1N(C)Cc1nccn1C	/	-6	/	/	/	/
Cc1ccc(SCc2ccc(C(=O)N3CCCC3)cc2)cc1	4	1	7	-2	8	-12
COC(=O)[C@]12CCCCC=C1N(CCC1=CCCCC1)C(=O)[C@H](CC(=O)NCc1ccccc1)C2	/	0	/	/	/	/
Cc1cc(C(F)(F)F)nc(CCNC(=O)C2CCC(=O)N(Cc3cccc(F)c3)C2)n1 (stereo not given)	3	1	3	/	0	/
CCOC(=O)CN(C(=O)CSc1nnc2c(n1)[nH]c1c(C)cc(C)cc12)c1ccccc1	/	/	/	20	/	82*
CCN(CC)S(=O)(=O)c1ccc(-c2nnc(SCC(=O)N3CCOCC3)o2)cc1	0	-3	1	-14	-2	-13
COc1ccccc1-c1nc(-c2ccc(Br)o2)no1	2	-6	3	-9	3	73*
Cc1cccc(NC(=O)CSc2cccc3cccnc23)c1C	2	-1	6	/	-2	/
O=C(N/N=C/c1c[nH]c2ccccc12)c1[nH]c2ccc(Br)cc2c1-c1ccccc1	/	-10	-10	4	/	92*
C=CCc1c(C)nc2c(OC)cccc2c1Cl	1	0	-6	-13	4	1
CCN1CCN(C(c2cccs2)C(C)NS(=O)(=O)c2ccc(F)cc2)CC1 (stereo not given)	0	-1	-1	-7	-4	73*

Source: PubChem
